Laboratory results taken from ChEMBL document CHEMBL3877264, “Quinolidene-rhodanine conjugates: Facile synthesis and biological evaluation” (Eur J Med Chem, 2017).
Converted amounts (≈) assume the structure as drawn.

Columns and labels:
Type in all cases: functional
Candida albicans = assay: Antifungal activity against Candida albicans NCIM 3471 by standard agar method
How it was run: (§1)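 MICs determined by standard agar method; DMSO as solvent control.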

Bacillus subtilis [1] = assay: Growth inhibition of Bacillus subtilis NCIM 2079 at 10 ug/ml measured after 12 hrs relative to control; settings: NCIM 2079, 12 h, read-out: GI
How it was run: (§2)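 Bacteria grown in LB at 37 °C and 180 rpm to OD 1. Compounds added to wells, then 0.1% inoculum of 1 OD culture (620 nm). Growth read as OD at 620 nm after 8 h for gram-negative and after 12 h for gram-positive strains.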

Staphylococcus aureus [2] = assay: Growth inhibition of Staphylococcus aureus NCIM 2010 at 3 ug/ml measured after 12 hrs relative to control; settings: NCIM 2010, 12 h, read-out: GI; how it was run: as §2
Pseudomonas fluorescens [3] = assay: Antibacterial activity against Pseudomonas fluorescens NCIM 2036 measured after 8 hrs; settings: NCIM 2036, 8 h; how it was run: as §2
[4] = system: Mycobacterium tuberculosis; assay: Growth inhibition of Mycobacterium tuberculosis H37Ra ATCC 25177 at dormant stage measured after 12 days by XTT dye based two fold dilution method; settings: H37Ra ATCC 25177, 288 h
How it was run: (§3)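 MTB H37Ra was grown in Dubos medium, then exposed in Mycobacterium pheli minimal medium (pH 6.6) to compounds dissolved in DMSO. The assay ended on day 8 (active) or day 12 (dormant). Viable cells were measured by XTT reduction menadione assay at 470 nm, blank-corrected, relative to vehicle control. Triplicates were expressed as mean ± SD. MIC came from dose-response curves.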

[5] = system: Mycobacterium tuberculosis; assay: Growth inhibition of Mycobacterium bovis BCG ATCC 35743 at dormant stage measured after 12 days by nitrate reductase dye based two fold dilution method; settings: BCG str. ATCC 35743, 288 h
How it was run: (§4)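 M. bovis BCG was grown in Dubos medium and assayed in Mycobacterium pheli minimal medium (pH 6.6), with compounds from DMSO stocks. Incubation lasted 8 days for active and 12 days for dormant cultures. Viability was read by nitrate reductase at 540 nm against cell-free blanks, with vehicle set as 100% growth. Primary screen was at 30, 10 and 3 µg/ml, in triplicate, mean ± SD. MIC was taken from dose-response curves.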

Staphylococcus aureus [6] = assay: Growth inhibition of Staphylococcus aureus NCIM 2010 at 30 ug/ml measured after 12 hrs relative to control; settings: NCIM 2010, 12 h, read-out: GI; how it was run: as §2
Escherichia coli [7] = assay: Antibacterial activity against Escherichia coli NCIM 2688 measured after 8 hrs; settings: NCIM 2688, 8 h; how it was run: as §2
Staphylococcus aureus [8] = assay: Antibacterial activity against of Staphylococcus aureus NCIM 2010 measured after 12 hrs; settings: NCIM 2010, 12 h; how it was run: as §2
Pseudomonas fluorescens [9] = assay: Growth inhibition of Pseudomonas fluorescens NCIM 2036 at 10 ug/ml measured after 8 hrs relative to control; settings: NCIM 2036, 8 h, read-out: GI; how it was run: as §2
Escherichia coli [10] = assay: Growth inhibition of Escherichia coli NCIM 2688 at 30 ug/ml measured after 8 hrs relative to control; settings: NCIM 2688, 8 h, read-out: GI; how it was run: as §2
Pseudomonas fluorescens [11] = assay: Growth inhibition of Pseudomonas fluorescens NCIM 2036 at 30 ug/ml measured after 8 hrs relative to control; settings: NCIM 2036, 8 h, read-out: GI; how it was run: as §2
[12] = system: Mycobacterium tuberculosis; assay: Growth inhibition of Mycobacterium bovis BCG ATCC 35743 at dormant stage at 3 ug/ml measured after 12 days by nitrate reductase dye based two fold dilution method relative to control; settings: BCG str. ATCC 35743, 288 h, read-out: GI; how it was run: as §4
Aspergillus niger = assay: Antifungal activity against Aspergillus niger NCIM 1196 by standard agar method; how it was run: as §1
Bacillus subtilis [13] = assay: Antibacterial activity against Bacillus subtilis NCIM 2079 measured after 12 hrs; settings: NCIM 2079, 12 h; how it was run: as §2
Staphylococcus aureus [14] = assay: Growth inhibition of Staphylococcus aureus NCIM 2010 at 10 ug/ml measured after 12 hrs relative to control; settings: NCIM 2010, 12 h, read-out: GI; how it was run: as §2
[15] = system: Mycobacterium tuberculosis; assay: Growth inhibition of Mycobacterium tuberculosis H37Ra ATCC 25177 at active stage measured after 8 days by XTT dye based two fold dilution method; settings: H37Ra ATCC 25177, 192 h; how it was run: as §3
Bacillus subtilis [16] = assay: Growth inhibition of Bacillus subtilis NCIM 2079 at 3 ug/ml measured after 12 hrs relative to control; settings: NCIM 2079, 12 h, read-out: GI; how it was run: as §2
Escherichia coli [17] = assay: Growth inhibition of Escherichia coli NCIM 2688 at 3 ug/ml measured after 8 hrs relative to control; settings: NCIM 2688, 8 h, read-out: GI; how it was run: as §2
[18] = system: Mycobacterium tuberculosis; assay: Growth inhibition of Mycobacterium bovis BCG ATCC 35743 at dormant stage at 10 ug/ml measured after 12 days by nitrate reductase dye based two fold dilution method relative to control; settings: BCG str. ATCC 35743, 288 h, read-out: GI; how it was run: as §4
Aspergillus flavus = assay: Antifungal activity against Aspergillus flavus NCIM 539 by standard agar method; how it was run: as §1
[19] = Antifungal activity against Fusarium oxysporum NCIM 1332 by standard agar method; how it was run: as §1
[20] = system: Mycobacterium tuberculosis; assay: Growth inhibition of Mycobacterium bovis BCG ATCC 35743 at dormant stage at 30 ug/ml measured after 12 days by nitrate reductase dye based two fold dilution method relative to control; settings: BCG str. ATCC 35743, 288 h, read-out: GI; how it was run: as §4
Escherichia coli [21] = assay: Growth inhibition of Escherichia coli NCIM 2688 at 10 ug/ml measured after 8 hrs relative to control; settings: NCIM 2688, 8 h, read-out: GI; how it was run: as §2
[22] = Antifungal activity against Cryptococcus neoformans NCIM 576 by standard agar method; how it was run: as §1
[23] = system: Mycobacterium tuberculosis; assay: Growth inhibition of Mycobacterium bovis BCG ATCC 35743 at active stage measured after 8 days by nitrate reductase dye based two fold dilution method; settings: BCG str. ATCC 35743, 192 h; how it was run: as §4
Bacillus subtilis [24] = assay: Growth inhibition of Bacillus subtilis NCIM 2079 at 30 ug/ml measured after 12 hrs relative to control; settings: NCIM 2079, 12 h, read-out: GI; how it was run: as §2
Pseudomonas fluorescens [25] = assay: Growth inhibition of Pseudomonas fluorescens NCIM 2036 at 3 ug/ml measured after 8 hrs relative to control; settings: NCIM 2036, 8 h, read-out: GI; how it was run: as §2

SMILES	MIC (Candida albicans)	inhibition of growth at 10 µg/mL (Bacillus subtilis [1])	inhibition of growth at 3 µg/mL (Staphylococcus aureus [2])	MIC (Pseudomonas fluorescens [3])	IC50 [4]	IC90 [4]	IC50 [5]	IC90 [5]	inhibition of growth at 30 µg/mL (Staphylococcus aureus [6])	MIC (Escherichia coli [7])	MIC (Staphylococcus aureus [8])	inhibition of growth at 10 µg/mL (Pseudomonas fluorescens [9])	inhibition of growth at 30 µg/mL (Escherichia coli [10])	inhibition of growth at 30 µg/mL (Pseudomonas fluorescens [11])	inhibition of growth at 3 µg/mL [12]	MIC (Aspergillus niger)	MIC (Bacillus subtilis [13])	inhibition of growth at 10 µg/mL (Staphylococcus aureus [14])	IC50 [15]	IC90 [15]	also measured
Cc1ccc2nc(Cl)c(/C=C3\SC(=S)N(CC(=O)O)C3=O)cc2c1	125 µg/mL (≈ 330 µM)	-6.38%	0.77%	> 30 µg/mL	> 30 µg/mL	> 30 µg/mL	> 30 µg/mL	> 30 µg/mL	-5.17%	> 30 µg/mL	> 30 µg/mL	-7.54%	-6.72%	13.2%	14.9%	175 µg/mL (≈ 462 µM)	> 30 µg/mL	-6.18%	> 30 µg/mL	> 30 µg/mL	inhibition of growth at 3 µg/mL (Bacillus subtilis [16]): -24.1%; inhibition of growth at 3 µg/mL (Escherichia coli [17]): -1.08%; inhibition of growth at 10 µg/mL [18]: 13.5%; MIC (Aspergillus flavus): 150 µg/mL (≈ 396 µM); MIC [19]: 150 µg/mL (≈ 396 µM); inhibition of growth at 30 µg/mL [20]: -0.24%; inhibition of growth at 10 µg/mL (Escherichia coli [21]): 0.409%; MIC [22]: 125 µg/mL (≈ 330 µM); IC50 [23]: > 30 µg/mL; IC90 [23]: > 30 µg/mL; inhibition of growth at 30 µg/mL (Bacillus subtilis [24]): 1.48%; inhibition of growth at 3 µg/mL (Pseudomonas fluorescens [25]): -67.2%
O=C(O)CN1C(=O)/C(=C/c2cc3cc(Cl)ccc3nc2Cl)SC1=S	125 µg/mL (≈ 313 µM)	-12.6%	-1.15%	> 30 µg/mL	> 30 µg/mL	> 30 µg/mL	> 30 µg/mL	> 30 µg/mL	-32.2%	> 30 µg/mL	> 30 µg/mL	-1.23%	-14%	-2.12%	-9.46%	100 µg/mL (≈ 250 µM)	> 30 µg/mL	3.88%	> 30 µg/mL	> 30 µg/mL	inhibition of growth at 3 µg/mL (Bacillus subtilis [16]): -4.86%; inhibition of growth at 3 µg/mL (Escherichia coli [17]): -12.7%; inhibition of growth at 10 µg/mL [18]: 2.07%; MIC (Aspergillus flavus): 150 µg/mL (≈ 376 µM); MIC [19]: 150 µg/mL (≈ 376 µM); inhibition of growth at 30 µg/mL [20]: 9.92%; inhibition of growth at 10 µg/mL (Escherichia coli [21]): -12.4%; MIC [22]: 125 µg/mL (≈ 313 µM); IC50 [23]: > 30 µg/mL; IC90 [23]: > 30 µg/mL; inhibition of growth at 30 µg/mL (Bacillus subtilis [24]): 1.23%; inhibition of growth at 3 µg/mL (Pseudomonas fluorescens [25]): -72.5%
